The array DNA melting data of Ke et al. (doi:10.1101/2024.01.08.574731)

Key:
[1] = melting temperature; fluorescence melt of hairpins on a sequencing array, two-state fit, raised by 9.35 °C to match UV melts; settings: sodium 0.088 M
In short: (§1)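 To match UV melts, fitted temperatures were raised by 9.35 °C. These fits were bootstrapped two-state models that gave melting temperature and folding enthalpy, combined by inverse variance over four replicates. The input was normalised Cy3 fluorescence of library hairpins with annealed Cy3 and quencher oligos on a sequenced MiSeq flow cell, imaged in 50 mM Na-HEPES pH 8.0, 25 mM NaCl in 2.5 °C steps up to 60 °C.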

[2] = folding enthalpy; higher = less favourable; fluorescence melt of hairpins on a sequencing array, two-state fit; settings: sodium 0.088 M
In short: as §1

Sequence | Tm [1] | folding enthalpy [2]
GCAGCCGAAAGGCATGC ((((((....))).))) | 62 °C | -19.6 kcal/mol
GTTACCGGAAACAGTAAC (((((.(....).))))) | 32.8 °C | -17.2 kcal/mol
GCTTTTGCGAAAGCAAGC (((..(((....)))))) | 35 °C | -10.3 kcal/mol
TTCACGAAAGTGAA (((((....))))) | 51 °C | -19.2 kcal/mol
GATCAGAACCCTGATC ((((((....)))))) | 47 °C | -39.8 kcal/mol
GCCTTTGAAAAAAGGC ((((((....)))))) | 59.2 °C | -32.6 kcal/mol
GGACCTGAAAAGGTCC ((((((....)))))) | 68.2 °C | -34.4 kcal/mol
GGTCCACGAAAGTGTACC (((.(((....))).))) | 50 °C | -21.7 kcal/mol
CGATAGCGGAAACGCTCG (((..(((....)))))) | 41 °C | -13.9 kcal/mol
GATCCTTACTAGGATC ((((((....)))))) | 52.4 °C | -36.5 kcal/mol
GGGCATGGAAACGTGCCC (((((.(....).))))) | 60 °C | -50.3 kcal/mol
GCCCCACCGAAAGGTGGC (((..(((....)))))) | 40.7 °C | -4.81 kcal/mol
GATCTCGATTGAGATC ((((((....)))))) | 51.7 °C | -39.4 kcal/mol
GGGGTAGGAAACTGCTCC ((.(.((....)).).)) | 35.9 °C | -29.9 kcal/mol
GCGCATGCGAAAGCACGC (((..(((....)))))) | 54.6 °C | -13.7 kcal/mol
GTGCGTACGAAAGTACAC (((..(((....)))))) | 54.1 °C | -10.5 kcal/mol
GATCCTGGAAACAGGGTC ((.((((....)))).)) | 50.8 °C | -32.9 kcal/mol
GCGTAGGGAAACTTACGC (((((.(....).))))) | 50.4 °C | -39.4 kcal/mol
GTCTTTACGAAAGTAGAC (((..(((....)))))) | 31.8 °C | -17.4 kcal/mol
GCGCACGGAAACGCGCAC (.((.((....)).)).) | 52.4 °C | -13.7 kcal/mol
CGGAACGGAAACGTCCG (((.(((....)))))) | 47.8 °C | -30.1 kcal/mol
GTGGGCGAAAGCCAGCAC ((((((....)))..))) | 46.5 °C | -12.8 kcal/mol
GCTCGCGAAAGCGCAGC ((((((....))).))) | 54.4 °C | -19.6 kcal/mol

Sequence | Tm [1] | folding enthalpy [2]
GGGCTTGGAAACGAGTCC ((.((.(....).)).)) | 43.9 °C | -32.8 kcal/mol
GTGGTTTCGAAAGAACAC (((..(((....)))))) | 31.3 °C | -15.6 kcal/mol
GATCTCTCAGGAGATC ((((((....)))))) | 54.2 °C | -48 kcal/mol
ATCTGGAAACAGAT (((((....))))) | 39.1 °C | -18.3 kcal/mol
GTTTAGGGAAACTTGAAC (((.(.(....).).))) | 34.1 °C | -13 kcal/mol
GTCTTTTCGAAAGAAGAC (((..(((....)))))) | 31.6 °C | -18.7 kcal/mol
GATCTGTACGCAGATC ((((((....)))))) | 54.4 °C | -44.9 kcal/mol
GAATCTGGAAACAGATTC (((((((....))))))) | 55.6 °C | -49.8 kcal/mol
GCACGCGAAAGCGTTTGC ((((((....)))..))) | 42.9 °C | -10.6 kcal/mol
GATCTCCAGGGAGATC ((((((....)))))) | 55 °C | -36.5 kcal/mol
GCATCGCGAAAGCAGTGC (((..((....))..))) | 52.3 °C | -18 kcal/mol
GAGCAAGGAAACTCGCTC ((((.((....)).)))) | 40.6 °C | -30.8 kcal/mol
GGGTCGCGAAAGCGCCCC (((.(((....))).))) | 66.8 °C | -18.6 kcal/mol
GACAGAGAAATCTGTC ((((((....)))))) | 50.9 °C | -33.2 kcal/mol
GAAATTGGAAACGATTTC (((((.(....).))))) | 37.6 °C | -30.1 kcal/mol
GTACCCGAAAGGGCTTAC ((((((....)))..))) | 27.1 °C | -11.2 kcal/mol
GCGCGGCGAAAGCGACGC (((..((....))..))) | 63.2 °C | -15.2 kcal/mol
GAAACCGAAAGGTGATTC ((((((....)))..))) | 41.6 °C | -22.4 kcal/mol
GATGCAGGAAACTGCGTC ((.((((....)))).)) | 52.5 °C | -44.7 kcal/mol
GTTGTGGGAAACTACAAC (((((.(....).))))) | 46.3 °C | -36.1 kcal/mol
GATTGGGGAAACCCAACC (.(((((....))))).) | 36.7 °C | -14.5 kcal/mol
GTTCACGAAAGTGGAAC ((((((....))).))) | 45.4 °C | -19.1 kcal/mol
GCTTGGCGAAAGCTGAGC (((..((....))..))) | 56.2 °C | -22.3 kcal/mol
